Measurements taken from ChEMBL document CHEMBL1138557, “Synthesis and anticonvulsant activity of some substituted 1,2,4-thiadiazoles” (Eur J Med Chem, 2009).
The source made the active and inactive calls. No cut-off for these calls is given here.

Assays:
[1] = system: Mus musculus; experiment: Anticonvulsant activity in albino CF1 mouse assessed as minimum inhibition of maximal electroshock-induced seizure in half or more of mouse at 300 mg/kg, ip after 4 hrs by MES test; type: functional, organism-based; design: dose 300 mg/kg
In short: (§1)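 Male CF-1 albino mice (18-25 g), groups of 4. Compound suspended in 0.5% methyl cellulose-water or PEG, given i.p. at 30, 100 and 300 mg/kg. Seizures induced by maximal electroshock (MES) or subcutaneous pentylenetetrazole (scPTZ), tested 0.5 and 4 h after dosing.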

[2] = system: Mus musculus; experiment: Neurotoxicity in ip dosed albino CF1 mouse assessed as minimum drug concentration required for motor impairment in half or more of mouse after 0.5 hrs by rotarod test; type: toxicity, organism-based; conditions: in vivo
In short: (§2)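 Motor impairment was tested on a rotorod in mice trained to stay on a rod of 3.2 cm diameter turning at 10 rev/min. Compound given i.p. at 30, 100 or 300 mg/kg, groups of 4, read at 0.5 and 4 h. Neurotoxicity was scored as failure to keep balance for at least 1 min in each of three trials. Value is the minimum dose affecting half or more of the animals.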

[3] = system: Mus musculus; experiment: Anticonvulsant activity in albino CF1 mouse assessed as inhibition of pentylenetetrazole-induced seizures in half or more of mouse at 300 mg/kg, ip after 4 hrs by scPTZ test; type: functional, organism-based; design: dose 300 mg/kg; in short: as §1
[4] = system: Mus musculus; experiment: Anticonvulsant activity in ip dosed albino CF1 mouse assessed as minimum drug concentration required for inhibition of maximal electroshock-induced seizure in half or more of mouse after 0.5 hrs by MES test; type: functional; in short: as §1
[5] = system: Mus musculus; experiment: Neurotoxicity in albino CF1 mouse assessed as motor impairment at 300 mg/kg, ip after 4 hrs by rotarod test; type: toxicity, organism-based; design: dose 300 mg/kg, route intraperitoneal; conditions: in vivo; in short: as §2
[6] = system: Mus musculus; experiment: Anticonvulsant activity in albino CF1 mouse assessed as inhibition of pentylenetetrazole-induced seizures in half or more of mouse at 300 mg/kg, ip after 0.5 hrs by scPTZ test; type: functional, organism-based; design: dose 300 mg/kg; in short: as §1
[7] = system: Rattus norvegicus; experiment: Sedative-hypnotic activity in phenobarbitone-activated albino Sprague-Dawley rat assessed as increase in sleeping time at 100 mg/kg pretreated for 30 mins before phenobarbitone sodium challenge relative to control; type: functional
In short: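 Compound dissolved in PEG and given at 100 mg/kg to groups of six animals. Phenobarbitone sodium was injected 30 min later. Sleep duration was recorded in minutes (mean ± SEM) and expressed as % increase over a phenobarbitone-only control.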

[8] = system: Mus musculus; experiment: Anticonvulsant activity in ip dosed albino CF1 mouse assessed as minimum drug concentration required for inhibition of maximal electroshock-induced seizure in half or more of mouse after 4 hrs by MES test; type: functional; in short: as §1
[9] = system: Mus musculus; experiment: Anticonvulsant activity in ip dosed albino CF1 mouse assessed as minimum drug concentration required for inhibition of pentylenetetrazole-induced seizures in half or more of mouse after 0.5 hrs by scPTZ test; type: functional; in short: as §1
[10] = system: Mus musculus; experiment: Neurotoxicity in ip dosed albino CF1 mouse assessed as minimum drug concentration required for motor impairment in half or more of mouse after 4 hrs by rotarod test; type: toxicity, organism-based; conditions: in vivo; in short: as §2
[11] = system: Mus musculus; experiment: Anticonvulsant activity in albino CF1 mouse assessed as minimum inhibition of maximal electroshock-induced seizure in half or more of mouse at 300 mg/kg, ip after 0.5 hrs by MES test; type: functional, organism-based; design: dose 300 mg/kg; in short: as §1
[12] = system: Mus musculus; experiment: Neurotoxicity in albino CF1 mouse assessed as motor impairment at 300 mg/kg, ip after 0.5 hrs by rotarod test; type: toxicity, organism-based; design: dose 300 mg/kg, route intraperitoneal; conditions: in vivo; in short: as §2

| Structure (SMILES) | Activity [1] | Activity [2] [mg/kg] | Activity [3] | Activity [4] [mg/kg] | Activity [5] | Activity [6] | Activity [7] [%] | Activity [8] [mg/kg] | Activity [9] [mg/kg] | Activity [10] [mg/kg] | Activity [11] | Activity [12] |
| --- | --- | --- | --- | --- | --- | --- | --- | --- | --- | --- | --- | --- |
| O=c1snc(Nc2cccnc2)n1-c1cccnc1 | inactive | 100 | inactive | 300 | Non-toxic | inactive |  |  |  |  |  |  |
| O=c1snc(Nc2ccncc2)n1-c1ccncc1 | inactive | 100 | inactive | 300 | Non-toxic | inactive |  |  |  |  |  |  |
| O=c1snc(Nc2cccc3ccccc23)n1-c1cccc2ccccc12 |  | 300 | inactive | 100 | Non-toxic | inactive | 16.4 | 300 |  |  |  |  |
| c1cc(Nc2nsc(Nc3ccncc3)n2)ccn1 | inactive | 100 | inactive | 300 | Non-toxic | inactive |  |  |  |  |  |  |
| c1cncc(Nc2nsc(Nc3cccnc3)n2)c1 | inactive | 100 | inactive | 300 | Non-toxic | inactive |  |  |  |  |  |  |
| CCOc1ccc(Nc2nsc(=O)n2-c2ccc(OCC)cc2)cc1 |  | 300 | inactive | 100 |  |  | 67.1 | 300 | 300 | 300 |  |  |
| c1ccc2c(Nc3nsc(Nc4cccc5ccccc45)n3)cccc2c1 |  | 300 | inactive | 100 | Non-toxic | inactive | 22.7 | 300 |  |  |  |  |
| c1cnc(Nc2nsc(Nc3ncccn3)n2)nc1 | inactive | 300 | inactive |  | Non-toxic | inactive | 59.5 |  |  |  | inactive |  |
| O=c1snc(Nc2ccccn2)n1-c1ccccn1 | inactive | 100 | inactive | 300 | Non-toxic | inactive |  |  |  |  |  |  |
| Fc1ccc(Nc2nsc(Nc3ccc(F)cc3)n2)cc1 |  | 100 | inactive | 100 | Non-toxic | inactive |  | 300 |  |  |  |  |
| CCOc1ccc(Nc2nsc(Nc3ccc(OCC)cc3)n2)cc1 |  | 300 | inactive | 100 |  | inactive | 36.7 | 300 |  | 300 |  |  |
| c1ccc(Nc2nsc(Nc3ccccn3)n2)nc1 | inactive | 100 | inactive | 300 | Non-toxic | inactive |  |  |  |  |  |  |
| O=c1snc(Nc2ncccn2)n1-c1ncccn1 | inactive |  | inactive | 300 | Non-toxic | inactive |  |  |  |  |  | Non-toxic |
| NC(=O)N1c2ccccc2C=Cc2ccccc21 [CARBAMAZEPINE] | inactive | 100 | inactive | 30 |  |  |  |  | 100 | 300 |  |  |
| O=c1snc(Nc2ccc(F)cc2)n1-c1ccc(F)cc1 | inactive | 300 | inactive | 100 | Non-toxic | inactive | 17.7 |  |  |  |  |  |
| O=C1NC(=O)C(c2ccccc2)(c2ccccc2)N1 [PHENYTOIN] |  | 100 | inactive | 30 |  | inactive |  | 100 |  | 100 |  |  |
